Results of several laboratories.
Compare with care: the assays were run in different laboratories.
Method: competition with immobilised ligand
RPS6KA5 C-terminal kinase domain: Ribosomal protein S6 kinase alpha-5, C-terminal kinase domain (RPS6KA5, Homo sapiens, UniProt O75582)
RPS6KA5 N-terminal kinase domain: Ribosomal protein S6 kinase alpha-5, N-terminal kinase domain (RPS6KA5, Homo sapiens, UniProt O75582)

F[C@@H]1CCN(c2nccc(-c3cnn4ncccc34)n2)C1
remaining binding (RPS6KA5 C-terminal kinase domain; binding; 1 µM): 73%

O=C(O)[C@@H]1[C@@H](Cn2nnc3ccccc3c2=O)CC[C@H]1C(=O)c1ccc(OCCC2CCOCC2)cc1
remaining binding (RPS6KA5 N-terminal kinase domain; cell-free assay; 1 µM): 100%

CCN1CCN(Cc2ccc(C(=O)Nc3ccc(C)c(Oc4ccc5c(c4)CC(=O)N5)c3)cc2C(F)(F)F)CC1
remaining binding (RPS6KA5 C-terminal kinase domain; binding; 1 µM): 100%

CCC(=O)N[C@H]1CC[C@@H](C(=O)N(C)c2ccc(-c3nc4ccccc4o3)cc2)C1
remaining binding (RPS6KA5 C-terminal kinase domain; cell-free assay; 1 µM): 68%

O=C(NCCCN1CCOCC1)c1ccc(Nc2ncc(Cl)c(-c3ccc(Cl)s3)n2)cc1
remaining binding (RPS6KA5 N-terminal kinase domain; binding; 1 µM): 100%

Nc1ncc2c(n1)-c1c([nH]c3ccc(C#CC4CC4)cc13)CCCC2
remaining binding (RPS6KA5 C-terminal kinase domain; binding; 1 µM): 100%

C=CC(=O)N1CCC(C(=O)NCC(=O)N2CCN(c3nc(-c4cnc(N)nc4C(F)F)nc(N4CCOCC4)n3)CC2)CC1
remaining binding (RPS6KA5 N-terminal kinase domain; binding; 1 µM): 100%

COc1ccc2c(c1)O[C@@H](c1ccc(OC)c(OC)c1)C[C@H]2NC(=O)C1(c2ccc3c(c2)OC(F)(F)O3)CC1
remaining binding (RPS6KA5 C-terminal kinase domain; cell-free assay; 1 µM): 100%

CN(C)c1ncc(F)c(-c2cnn3ncccc23)n1
remaining binding (RPS6KA5 N-terminal kinase domain; binding; 1 µM): 98%

CN(C)C(=O)Cn1cc(-c2nc([C@@](C)(c3ccc(-c4cnc(N)nc4)cc3)C3CC3)no2)cn1
remaining binding (RPS6KA5 C-terminal kinase domain; cell-free assay; 1 µM): 92%

CN(CCCC(F)(F)F)c1nccc(-c2cnn3ncccc23)n1
remaining binding (RPS6KA5 C-terminal kinase domain; binding; 1 µM): 100%

CCc1ccccc1C(=O)Nc1n[nH]c2c(C)c(F)c(C3C(C#N)=C(C)N(C)C(C)=C3C#N)cc12
remaining binding (RPS6KA5 C-terminal kinase domain; cell-free assay; 1 µM): 90%

c1cncc(-c2cccc(Nc3nccc(NC4CCCCC4)n3)c2)c1
remaining binding (RPS6KA5 N-terminal kinase domain; binding; 10 µM): 100%

O=c1nc(-c2ccccn2)sc2ccccc12
remaining binding (RPS6KA5 N-terminal kinase domain; binding; 1 µM): 94%

CNC(=O)[C@@H]1CC[C@@H](n2c(-c3ccc4cnccc4c3)nc3ccc(C(=O)NCc4cccc(C(N)=O)c4)cc32)C1
remaining binding (RPS6KA5 C-terminal kinase domain; binding; 1 µM): 100%

CN(C)c1nccc(-c2cnn3ncccc23)n1
remaining binding (RPS6KA5 C-terminal kinase domain; binding; 1 µM): 98%

Cc1cnc(Nc2ccc(C(=O)N3CCC(N4CCCC4)CC3)cc2)nc1-c1cc2ccccc2s1
remaining binding (RPS6KA5 N-terminal kinase domain; binding; 1 µM): 100%

Cc1cnn2ncc(-c3ccnc(N(C)C)n3)c2c1
remaining binding (RPS6KA5 C-terminal kinase domain; binding; 1 µM): 100%

O=C(c1ccc(Nc2ncc(Cl)c(-c3cc4ccccc4s3)n2)cc1)N1CCC(N2CCCC2)CC1
remaining binding (RPS6KA5 C-terminal kinase domain; binding; 1 µM): 54%

N[C@H]1CCN(c2nccc(-c3cnn4ncccc34)n2)C1
remaining binding (RPS6KA5 N-terminal kinase domain; binding; 1 µM): 100%

O=C(Nc1c[nH]nc1C(=O)NC1CCNCC1)c1cc(F)cc(F)c1
remaining binding (RPS6KA5 N-terminal kinase domain; binding; 1 µM): 96%
